The record followed here is ChEMBL document CHEMBL4177714, “Assessment of a pretomanid analogue library for African trypanosomiasis: Hit-to-lead studies on 6-substituted 2-nitro-6,7-dihydro-5H-imidazo[2,1-b][1,3]thiazine 8-oxides” (Bioorg Med Chem Lett, 2018).

Data set [1] is described as follows: Selectivity index, ratio of IC50 for cytotoxicity against mouse L929 cells to IC50 for antitrypanosomal activity against Trypanosoma brucei brucei 427 bloodstream forms. Conditions: read-out: Ratio IC50. Type of data set: toxicity, cell-based.
Data set [2] can be described thus: Apparent permeability in MDCK2-MDR1 cells at 3 uM incubated over 150 mins at 37 degC by LC-MS/MS method. Type of data set: ADME, cell-based, Canis lupus familiaris. Particulars: dog, MDCK-MDR1. The gist of the method:
(§1)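 MDCK-MDR1 monolayer, apical-to-basolateral transport of compound at 3 μM, run with and without P-gp inhibitor GF120918 (2 μM). Apparent permeability (Papp) recorded; absorption quotient AQ = (Papp+918 − Papp)/Papp+918. Propranolol served as CNS-positive reference.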

In data set [3] the test system is Mus musculus. As to the kind of experiment: Time duration during which drug level in brain stays at or above MIC for antitrypanosomal activity against Trypanosoma brucei brucei TREU 667 infected in Webster mouse at 25 mg/kg, po bid. Type of data set: ADME, organism-based. Conditions: in vivo.
Data set [4] in a line: Half life in mouse liver S9 subcellular fraction. Type of data set: ADME. The gist of the method:
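Metabolic stability: compounds incubated 1 h with CD-1 mouse liver S9 subcellular fractions; half-life derived.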

Data set [5] is described as follows: Absorption quotient in MDCK2-MDR1 cells assessed as (Papp + GF120918 - Papp)/(Papp + GF120918) ratio at 3 uM incubated over 150 mins at 37 degC in presence of P-gp inhibitor GF120918 by LC-MS/MS method. The format is ADME, cell-based, Canis lupus familiaris. Particulars: dog, mdck-mdr1, 2.5 h. A digest of the protocol:
as §1

A short description of data set [6]: Selectivity index, ratio of IC50 for cytotoxicity against human MRC5 cells to IC50 for antitrypanosomal activity against Trypanosoma brucei brucei 427 bloodstream forms. Type of data set: toxicity, cell-based. Particulars: read-out: Ratio IC50. A digest of the protocol:
(§2)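 IC50 for growth inhibition of T. b. brucei 427, with cytotoxicity measured against human lung fibroblasts (MRC-5). Means of two or more independent experiments. Selectivity index is MRC-5 IC50 over T. b. brucei IC50.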

Data set [7] can be described thus: Ratio of drug level in brain to plasma in CD1 mouse at 78 mg/kg, po after 0.25 to 24 hrs by LC-MS/MS method. Type of data set: ADME, organism-based. Conditions: read-out: BPR.
The test system of data set [8] is Trypanosoma brucei brucei. As to the kind of experiment: Antitrypanosomal activity against Trypanosoma brucei brucei 427 bloodstream forms. The format is functional, organism-based. The gist of the method:
as §2

For data set [9], the system named is Trypanosoma brucei brucei. As to the kind of experiment: Antitrypanosomal activity against Trypanosoma brucei brucei TREU 667 infected in Swiss Webster mouse assessed as infection cure rate at 25 mg/kg, po qd for 7 days starting 21 days post-infection (reference value: 0%). The format is functional.
The test system of data set [10] is Trypanosoma brucei brucei. The experiment in a line: Antitrypanosomal activity against Trypanosoma brucei brucei TREU 667 infected in Swiss Webster mouse assessed as infection cure rate at 10 mg/kg, ip administered as single dose on day 4 post-infection (reference value: 0%). Type of data set: functional. A digest of the protocol: (§3)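 CNS (stage 2) model: mice infected with T. b. brucei TREU 667. Berenil given as a single i.p. dose of 10 mg/kg on day 4 or on day 21 post-infection. Cure rate and mean relapse time recorded against vehicle-treated controls.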

Data set [11] deals with Trypanosoma brucei brucei. As to the kind of experiment: Antitrypanosomal activity against Trypanosoma brucei brucei TREU 667 infected in Swiss Webster mouse assessed as infection cure rate at 10 mg/kg, ip administered as single dose on day 21 post-infection (reference value: 0%). Type of data set: functional. A digest of the protocol:
as §3

Data set [12] concerns Trypanosoma brucei brucei. The experiment in a line: Antitrypanosomal activity against Trypanosoma brucei brucei TREU 667 infected in Swiss Webster mouse assessed as mean relapse time at 10 mg/kg, ip administered as single dose on day 21 post-infection (reference value: 31 days). The format is functional. A digest of the protocol: as §3
Data set [13] deals with Trypanosoma brucei brucei. The experiment in a line: Antitrypanosomal activity against Trypanosoma brucei brucei TREU 667 infected in Swiss Webster mouse assessed as infection cure rate at 200 mg/kg, po qd for 5 days. The format is functional.

In brackets after ≈: the same amount, converted by molar mass.

Turning to `O=[N+]([O-])c1cn2c(n1)OC[C@@H](OCC#Cc1ccc(-c3ccc(C(F)(F)F)cc3)cn1)C2`, in data set [1], the selectivity ratio was greater than 19. Besides, the Papp A→B at 2.5 h, 3 µM in data set [2] is 3.5 ×10⁻⁶ cm/s. Turning to `O=[N+]([O-])c1cn2c(n1)OC[C@@H](Oc1cc(-c3ccc(C(F)(F)F)nc3)ccn1)C2`, in [1], the selectivity ratio was greater than 3.6. In turn, `O=C(Nc1ccc2c(c1)B(O)OC2)c1ccc(F)cc1C(F)(F)F` had a Time in data set [3] of 12 h. As to `O=[N+]([O-])c1cn2c(n1)OCC(COc1ccc(-c3ccc(OC(F)(F)F)cc3)nc1)C2` (stereo not given), the selectivity ratio in data set [1] is greater than 12. Also, in data set [2], the Papp A→B at 2.5 h, 3 µM is 7.4 ×10⁻⁶ cm/s.

For `O=[N+]([O-])c1cn2c(n1)OCC(COc1ccc(-c3ccc(C(F)(F)F)cc3)nc1)C2` (stereo not given), the selectivity ratio in [1] is greater than 36. Further, the Papp A→B at 2.5 h, 3 µM in [2] is 11.7 ×10⁻⁶ cm/s. For `CC1(COCc2ccc(OCc3ccccc3)cc2)Cn2cc([N+](=O)[O-])nc2[S+]1[O-]` (stereo not given), the t1/2 in data set [4] came out at 50 min. The selectivity ratio in data set [1] was greater than 77. Regarding `COc1ccc(-c2ccc(O[C@@H]3COc4nc([N+](=O)[O-])cn4C3)nc2)cn1`, the selectivity ratio in data set [1] is greater than 3.7. As to `O=[N+]([O-])c1cn2c(n1)OC[C@@H](OCCCc1ccc(-c3ccc(Oc4ccc(C(F)(F)F)cc4)cc3)cc1)C2`, in data set [1], the selectivity ratio was greater than 43. Turning to `CC1(COCc2ccc(OCc3ccccc3)cc2)Cn2cc([N+](=O)[O-])nc2S1` (stereo not given), in [5], the Ratio worked out at 0. The compound further had a t1/2 in data set [4] of 31 min. In addition, the selectivity ratio in data set [1] was greater than 4.5. Compound `O=[N+]([O-])c1cn2c(n1)SC(COCc1ccc(OCc3ccccc3)cc1)C2` (stereo not given) displayed a t1/2 in data set [4] of 67 min. In [1], the selectivity ratio is greater than 22. For the compound `O=[N+]([O-])c1cn2c(n1)[S@+]([O-])C[C@@H](OCc1ccc(OC(F)(F)F)cc1)C2`, in data set [1], the selectivity ratio was greater than 143.

Take `O=[N+]([O-])c1cn2c(n1)[S+]([O-])CC(OCc1ccc(-c3ccc(OC(F)(F)F)cc3)cn1)C2` (stereo not given): in data set [6], the selectivity ratio is greater than 500. For `CN1CC(OCc2ccc(OCc3ccccc3)cc2)Cn2nc([N+](=O)[O-])cc21` (stereo not given), in [4], the t1/2 is on record as 38 min. Besides, the selectivity ratio in [1] is greater than 3.3. `O=[N+]([O-])c1cn2c(n1)[S+]([O-])CC(OCc1ccc(OC(F)(F)F)cc1)C2` (stereo not given): the selectivity ratio in [1] was greater than 63.

As for `O=[N+]([O-])c1cn2c(n1)[S+]([O-])CC(OCc1ccc(OCc3ccccc3)cc1)C2` (stereo not given), the selectivity ratio in [1] was greater than 667. Turning to `O=[N+]([O-])c1cn2c(n1)S(=O)(=O)CC(OCc1ccc(OC(F)(F)F)cc1)C2` (stereo not given), the selectivity ratio in data set [1] was greater than 11. On to `O=[N+]([O-])c1cn2c(n1)S(=O)(=O)CC(OCc1ccc(OCc3ccccc3)cc1)C2` (stereo not given), for which the selectivity ratio in data set [1] was greater than 303. The Papp A→B at 2.5 h, 3 µM in [2] was determined as 3.69 ×10⁻⁶ cm/s. For the compound `O=[N+]([O-])c1cn2c(n1)OC[C@@H](NCc1ccc(OC(F)(F)F)cc1)C2`, the selectivity ratio in data set [1] was greater than 13. Besides, the Kp in [7] was 2 to 3. Take `CC1(C)OB(O)c2cc(NC(=O)c3ccc(F)cc3C(F)(F)F)ccc21` [ACOZIBOROLE]: the Time in data set [3] is 24 h. Moreover, half-maximal inhibition in data set [8] (IC50) was put at 0.29 µg/mL (≈ 0.79 µM). Further, the Activity in data set [9] stood at 100%.

In the case of `CC(=O)NCC(=O)O.CC(=O)NCC(=O)O.N=C(N)c1ccc(/N=N/Nc2ccc(C(=N)N)cc2)cc1` [DIMINAZENE DIACETURATE], the Activity in data set [10] is listed as 100%; in data set [11], 0%. Also, the Time in [12] is 41 days. In the case of `CSc1ccc(OCc2ncc([N+](=O)[O-])n2C)cc1` [FEXINIDAZOLE], in data set [13], the Activity amounted to 88%.

The term Papp A→B denotes the apparent permeability from the apical to the basolateral side of a cell layer. By IC50 is commonly meant the midpoint of a concentration-inhibition curve. A high value points to weaker potency.
